High-throughput results deposited in PubChem BioAssay by The Scripps Research Institute Molecular Screening Center.
In the library only some 1.9% were active in any assay of this set; here they are far more common.
IMP-1 inhibitor = inhibitors of Pseudomonas aeruginosa IMP-1 metallo-beta-lactamase; purified IMP-1, nitrocefin hydrolysis, epi-absorbance fluorescence; inhibition, % at 5.6 µM; 0.45% of 290,000 active; AID 1556;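 active = inhibition above the mean plus 3 SD of all compounds in the same screening run, cut at about 4.5% in these data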
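assay system = purified recombinant IMP-1 metallo-beta-lactamase enzyme | schedule = 15 min preincubation plus 25 min reaction at 25 °C | signal = Epi-absorbance fluorescence, 480 nm excitation, 530 nm emission | read-out basis = percent inhibition from optical density relative to buffer-blank wells | controls = IMP-1 with DMSO as 0%, enzyme-free DMSO as 100%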
VIM-2 inhibitor = blocks Pseudomonas aeruginosa VIM-2 metallo-beta-lactamase; purified VIM-2, nitrocefin hydrolysis, epi-absorbance fluorescence; inhibition, % at 5.6 µM; 0.89% of 290,000 active;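 active = inhibition above the mean of all tested compounds plus 3 SD, cutoff set per screening run, cut at about 7.5% in these data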;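 note: red hydrolysis product quenches plate fluorescence so inhibitors raise well fluorescence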
NS3 helicase inh = blocks Hepatitis C virus NS3 helicase unwinding | AID 1800 | inhibition, % at 10.9 µM | 0.56% of 290,000 active | NS3 helicase DNA unwinding, Cy5 molecular beacon fluorescence;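 active = inhibition above the mean of all tested compounds plus 3 SD, set per campaign, cut at about 35% in these data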
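Test system: hepatitis C virus NS3 helicase domain fragment enzyme. Also added: annealed dual-labelled DNA beacon duplex, ATP-started. Timing: 60 min unwinding reaction at 25 °C after ATP addition. Technique: Cy5 fluorescence. Measure: % inhibition of unwinding.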
DNA FID counter-1 = displaces DNA intercalator in HCV helicase counter-screen; DNA fluorescent intercalator displacement, fluorescence; AID 1845; 0.17% of 290,000 active; inhibition, % at 7.9 µM;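 note: higher means more ethidium bromide displaced from hairpin DNA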
NS3 helicase cf = confirmation of Hepatitis C virus NS3 helicase inhibitors | shares compounds with NS3 helicase inh | inhibition, % at 10.9 µM | NS3 helicase DNA unwinding, Cy5 molecular beacon fluorescence | 31% of 1,600 active;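 active = inhibition above the mean of all tested compounds plus 3 SD, cutoff set per campaign, cut at about 36% in these data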
DNA FID counter-2 = intercalator displacement, NS3 helicase counter-screen; shares compounds with NS3 helicase inh; DNA fluorescent intercalator displacement, fluorescence; inhibition, % at 7.9 µM; 4% of 1,600 active; AID 1945;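 note: higher means more displacement of ethidium bromide from the DNA hairpin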
Hits are given with their value; 0 = inactive; - = no result given. Cut-off read from the data, not from the text of the source, unless noted: active = inhibition above about 37%; inactive = the rest.

SMILES	IMP-1 inhibitor	VIM-2 inhibitor	NS3 helicase inh	DNA FID counter-1	NS3 helicase cf	DNA FID counter-2
COc1ccc(CNc2cccc3[nH]c(C(F)(F)F)nc23)cc1OC	0	0	42	0	0	0
COc1ccc(C(=O)N/N=C(\C)c2ccc3c(c2)C2C=CCC2C(c2ccccc2)N3)cc1 (configuration not stated)	0	0	0	0	-	-
CCC1=Nc2cc(C(=O)NCc3ccco3)ccc2Sc2ccc(Cl)cc21	0	0	37	0	0	0
Nc1c(C(=O)Nc2ccccc2)sc2nc3c(c(-c4ccco4)c12)CCC3	0	0	41	0	0	0
CCOC(=O)c1c(N)sc(=S)c2c1CCC2	12	0	58	0	0	0
Oc1c(C=Nc2ccccc2)sc2ccccc12	0	0	0	0	-	-
Cc1ccccc1NC(=O)c1sc2nc3c(c(-c4ccco4)c2c1N)CCCC3	0	0	44	0	0	0
CCCC(NC(=O)COc1cc2c(c3oc(=O)c(C)c(C)c13)CCC(C)(C)O2)C(=O)O (configuration not stated)	0	0	54.6	0	0	0
O=[N+]([O-])c1ccccc1/C=N/n1c(-c2ccccc2)n[nH]c1=S	0	0	0	0	-	-
O=C1CCCCN1CC(=O)N1CCCC(Nc2ccc(F)cc2)C1 (configuration not stated)	0	0	0	0	-	-
Cn1cc(C=C2C(=O)OC3(CCCCC3)OC2=O)c2ccccc21	0	0	0	0	-	-
COc1ccccc1NC1=C(Cl)C(=O)N(C2CCCCC2)C1=O	0	0	0	0	-	-
N#CC1=C(S)N(c2ccccc2)C(c2ccc(-c3ccccc3Cl)o2)NC1=O (configuration not stated)	12	0	42	0	51	0
COc1ccc(/C=N/NC2=NS(=O)(=O)c3ccccc32)cc1OC(C)=O	0	0	52	0	0	0
COc1ccc(/C=N/NC(=O)c2cccc(NC(=O)c3ccccc3Cl)c2)cc1	0	0	61.0	0	0	0
O=C(COC(=O)CCc1c[nH]c2ccccc12)NCc1ccc(Cl)cc1	0	0	0	0	-	-
O=C1/C(=C\c2cc(Br)cc(Br)c2O)SC(=S)N1Cc1ccccc1	0	0	57	0	75	0
CSc1ccc(CN2CCN(CC=C(C)C)C(CCO)C2)cc1 (configuration not stated)	0	0	0	0	-	-
O=C(NCC1CCCO1)c1cc(S(=O)(=O)N2CCCC2)c(Cl)cc1Cl (configuration not stated)	0	0	83.0	0	0	0
N=C1/C(=C\c2ccc(-c3ccc(C(=O)O)cc3)o2)C(=O)N=C2SC=C(c3ccccc3)N12	11	0	36	0	73	0
COc1ccc(NC(=O)CN2CCN(CC(=O)Nc3ccc(F)cc3F)CC2)cc1	0	0	0	0	-	-
O=C(O)CN1C(=O)/C(=C\c2ccccc2OCc2ccc(Cl)cc2Cl)SC1=S	0	0	47	0	66	0
Cc1c(NC(=O)CN2C(=O)NC3(CCCC3)C2=O)c(=O)n(-c2ccccc2)n1C	0	0	36	0	0	0
Cc1c(OC(C)C(=O)NCCN2CCOCC2)ccc2c(-c3ccccc3)cc(=O)oc12 (configuration not stated)	0	0	0	0	-	-
CC(O)c1nc2ccccc2n1CCOc1ccccc1 (configuration not stated)	0	0	0	0	-	-
SMILES	IMP-1 inhibitor	VIM-2 inhibitor	NS3 helicase inh	DNA FID counter-1	NS3 helicase cf	DNA FID counter-2
O=C(O)CN1C(=O)/C(=C\c2cc(Br)ccc2OCc2ccccc2Cl)SC1=S	0	0	47	0	69	48
C/C(N)=C(/C#N)C(=O)CSc1cc(C)c2cc(C)cc(C)c2n1	0	0	0	0	-	-
COC(=O)c1c(-c2cc(C)ccc2C)csc1NC(=O)C1CC=CCC1C(=O)O (configuration not stated)	0	0	0	0	-	-
Cc1cc(NC(=O)c2ccc([N+](=O)[O-])cc2Cl)ccc1NC(=O)c1ccco1	0	0	36.5	0	0	0
COc1ccc(/C=N/NC(=O)c2cccc(NC(=O)c3ccccc3Cl)c2)cc1OC	0	0	0	0	-	-
CSc1ncccc1C(=O)N1CCN(S(=O)(=O)c2ccc(F)cc2)CC1	0	0	0	0	-	-
CC(=O)Nc1cccc(NC(=O)CSc2nnnn2-c2ccc3c(c2)OCO3)c1	0	0	0	0	-	-
CN(C)c1cccc2c(S(=O)(=O)N3CCCC3)cccc12	0	0	36	0	0	0
NCC12CC3CC(C1)CC(c1ccc(Cl)cc1)(C3)C2	0	0	0	0	-	-
CCOC(=O)Cc1nnc(NC(=O)CSc2ncc(-c3ccccc3)nn2)s1	0	0	0	0	-	-
CSc1ccc(NC(=O)c2cccnc2)cc1C#N	0	0	0	0	-	-
O=C(O)Cn1cc(/C=C2/SC(=O)N(CC(=O)N3CCCCCC3)C2=O)c2ccccc21	0	0	0	0	-	-
N=C1/C(=C\c2ccc(-c3cccc(Cl)c3)o2)C(=O)N=C2SC=C(c3ccccc3)N12	0	0	46	0	80	0
Cc1noc(C)c1S(=O)(=O)N(CC(=O)NCCc1ccccc1)c1ccc(C(C)C)cc1	0	0	37	0	0	0
Cc1sc(NC(=O)/C=C/C(=O)O)c(C(N)=O)c1-c1ccc(C(C)(C)C)cc1	0	0	36.5	0	59.5	0
CC(=O)Oc1ccc2c(C)c(CC(=O)N3CCN(C(=O)C4COc5ccccc5O4)CC3)c(=O)oc2c1C (configuration not stated)	0	0	0	0	-	-
CC(C)(C)NC(=O)NC(=O)CSc1cccc(C(F)(F)F)c1	0	0	37	0	0	0
COc1ccccc1C(=O)CC(=O)C(=O)Nc1cccc([N+](=O)[O-])c1C	0	0	37	0	0	0
CN(C)c1ccc(/C=N/NC2=NS(=O)(=O)c3ccccc32)cc1	0	0	40	0	0	0
COc1ccc(N(CC(=O)Nc2cccnc2)S(=O)(=O)c2ccccc2)cc1OC	0	0	0	0	-	-
Cc1ccc(NC(=O)N2CCCC2C(=O)NCc2ccc(Cl)cc2)cc1 (configuration not stated)	0	0	0	0	-	-
O=C(O)CCNc1ccc(NCCC(=O)O)c2c1C(=O)c1ccccc1C2=O	0	0	60	0	0	0
O=C1C(=O)N(Cc2cccnc2)C(c2cccc(O)c2)/C1=C(\O)c1ccc2c(c1)OCCO2 (configuration not stated)	0	0	0	0	-	-
CCn1c(C)c(P(c2ccccc2)c2ccccc2)[n+]2ccccc12	0	0	0	0	-	-
O=C(CCC(=O)NNC(=O)Cc1ccccc1)NCc1ccccc1	0	0	0	0	-	-
O=C(CCCOc1ccc(Cl)cc1Cl)Nc1ccc(O)cc1C(=O)O	0	0	0	0	-	-
CCOC(=O)C(=CNc1ccc(-c2ccco2)c(Cl)c1)C(=O)OCC	6.4	0	42	0	0	0
